Experimental data published in ChEMBL document CHEMBL1926536, “Synthesis, molecular modeling studies and biological evaluation of fluorine substituted analogs of GW 501516” (Bioorg Med Chem, 2011).
pEC50: −log10 of the molar value.

How the values were obtained:
[1] = Induction of [14C]oleic acid oxidation in a human myotubes after 4 days by beta liquid scintillation counting; assay type: functional
Method in brief: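 Satellite cells from human abdominal muscle biopsies of healthy donors, differentiated to myotubes for 7 days in DMEM (5.5 mM glucose) with 2% FCS and 25 pM insulin. Then [1-14C]oleic acid (1 µCi/mL, 100 µM) in DPBS with 10 mM HEPES and 1 mM L-carnitine, 4 h at 37 °C. Trapped CO2 counted by scintillation, normalized to protein. EC50 from three independent experiments in quadruplicate, mean ± SD.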

[2] = target: T1, Peroxisome proliferator-activated receptor gamma (Homo sapiens, UniProt P37231); assay type: cell-based, COS-1
T1 sequence (P37231 whole entry): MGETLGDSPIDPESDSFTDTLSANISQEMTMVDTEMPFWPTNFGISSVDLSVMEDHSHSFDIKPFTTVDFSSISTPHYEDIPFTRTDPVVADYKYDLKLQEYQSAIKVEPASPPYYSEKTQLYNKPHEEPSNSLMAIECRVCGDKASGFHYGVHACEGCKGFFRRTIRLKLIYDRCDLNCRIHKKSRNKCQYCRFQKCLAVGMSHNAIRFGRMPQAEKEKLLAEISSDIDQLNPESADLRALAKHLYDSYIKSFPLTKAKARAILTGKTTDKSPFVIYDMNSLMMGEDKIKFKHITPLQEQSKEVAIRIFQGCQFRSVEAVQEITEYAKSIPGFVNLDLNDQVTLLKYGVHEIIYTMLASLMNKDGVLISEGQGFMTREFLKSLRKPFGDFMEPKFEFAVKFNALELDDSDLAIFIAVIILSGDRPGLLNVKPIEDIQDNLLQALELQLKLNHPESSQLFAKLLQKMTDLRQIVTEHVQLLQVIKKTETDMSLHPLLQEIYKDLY

[3] = target: T2, Peroxisome proliferator-activated receptor delta (Homo sapiens, UniProt Q03181); assay: Agonist activity at human PPARdelta ligand binding domain expressed in COS-1 cells after 24 hrs by luciferase reporter gene-based luminometric analysis; assay type: cell-based
T2 sequence (Q03181 whole entry): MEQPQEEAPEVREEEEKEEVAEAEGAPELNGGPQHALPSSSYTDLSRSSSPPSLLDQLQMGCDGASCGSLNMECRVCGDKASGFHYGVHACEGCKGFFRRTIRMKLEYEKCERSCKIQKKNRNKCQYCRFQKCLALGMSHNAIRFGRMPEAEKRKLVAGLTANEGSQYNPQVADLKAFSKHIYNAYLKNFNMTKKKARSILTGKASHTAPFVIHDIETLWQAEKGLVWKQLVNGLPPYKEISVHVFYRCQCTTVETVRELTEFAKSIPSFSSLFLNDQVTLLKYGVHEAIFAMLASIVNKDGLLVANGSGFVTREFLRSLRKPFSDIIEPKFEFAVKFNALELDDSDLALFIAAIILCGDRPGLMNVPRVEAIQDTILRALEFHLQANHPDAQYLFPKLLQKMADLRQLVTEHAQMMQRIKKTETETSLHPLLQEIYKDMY

[4] = target: T3, Peroxisome proliferator-activated receptor alpha (Homo sapiens, UniProt Q07869); assay: Agonist activity at human PPARalpha ligand binding domain expressed in COS-1 cells co-transfected with Gal4 after 24 hrs by luciferase reporter gene assay; assay type: cell-based
T3 sequence (Q07869 whole entry): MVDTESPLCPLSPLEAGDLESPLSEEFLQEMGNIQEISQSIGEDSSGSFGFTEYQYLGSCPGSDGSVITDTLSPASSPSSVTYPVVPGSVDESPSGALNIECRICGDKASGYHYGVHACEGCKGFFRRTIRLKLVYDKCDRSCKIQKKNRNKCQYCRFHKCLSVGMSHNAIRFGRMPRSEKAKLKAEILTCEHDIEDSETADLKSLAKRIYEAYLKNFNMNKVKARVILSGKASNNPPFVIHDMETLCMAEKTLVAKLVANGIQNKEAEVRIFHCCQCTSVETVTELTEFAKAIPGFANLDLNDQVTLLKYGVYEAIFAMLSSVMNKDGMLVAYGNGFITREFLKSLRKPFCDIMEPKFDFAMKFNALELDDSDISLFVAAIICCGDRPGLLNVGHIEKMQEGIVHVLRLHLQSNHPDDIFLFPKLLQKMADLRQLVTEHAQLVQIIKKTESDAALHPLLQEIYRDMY

| pEC50 [1] | pEC50 [2] | pEC50 [3] | pEC50 [4] | Structure (SMILES) |
| --- | --- | --- | --- | --- |
| 10.52 |  |  |  | Cc1cc(SCc2sc(-c3ccc(C(F)(F)F)cc3)nc2C)ccc1OCC(=O)O [GW501516] |
| 8.30 | < 6.00 | 6.54 | 6.15 | CCc1cc(SCc2sc(-c3ccc(C(F)(F)F)cc3)nc2C)ccc1OC(F)C(=O)O (racemic) |
| 7.50 | < 6.00 | 6.24 | 6.13 | Cc1nc(-c2ccc(C(F)(F)F)cc2)sc1CSc1ccc(OC(F)C(=O)O)c(C(C)C)c1 (racemic) |
| < 6.00 |  |  |  | CN(CCOc1ccc(CC2SC(=O)NC2=O)cc1)c1ccccn1 (configuration not stated) [ROSIGLITAZONE] |
| 8.43 | < 6.00 | 7.26 | 6.25 | Cc1cc(SCc2sc(-c3ccc(C(F)(F)F)cc3)nc2C)ccc1OC(F)C(=O)O (racemic) |
|  | < 6.00 | < 6.00 | 7.49 | CC/C=C\C/C=C\C/C=C\C/C=C\CC/C=C/C=C/C(=O)O |
